Reference: PMC9271465 (ESMO Open, 2022)

Experiment: phase I dose-escalation: plasma pharmacokinetics
Assay type: in vivo, patients
Settings: for Cmax,ss / t1/2 / AUC0-24 h / Cmax: mean (%CV); for Tmax,ss / Tmax: median (range)
Outline: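 Oral tablet, fasted, qd or b.i.d. (25–300 mg). Plasma sampled in cycle 0 after a single dose at pre-dose and 0.5–144 h. Under continuous dosing, sampled pre-dose on cycle 1 days 8 and 15, and on day 21 pre-dose to 24 h (b.i.d. to 12 h). Plasma stored at −80 °C. Noncompartmental analysis; arithmetic mean (%CV), Tmax median (range).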

[1] = multiple doses 21 days, 25 mg qd, n = 1
[2] = multiple doses 21 days, 50 mg qd, n = 3
[3] = multiple doses 21 days, 100 mg b.i.d., n = 3
[4] = multiple doses 21 days, 100 mg qd, n = 3
[5] = multiple doses 21 days, 200 mg qd, n = 3
[6] = multiple doses 21 days, 300 mg qd, n = 1
[7] = steady state after 21 days of multiple doses

## C=CC(=O)Nc1cc(Nc2ncc(Cl)c(Nc3ccccc3C(=O)C(=O)N(C)C)n2)c(OC)cc1N1CCN(C)CC1 [BPI-15086]
25 to 300 mg, single dose and multiple doses
  dose dependence of Cmax and AUC0-t: increased in a dose-dependent manner
[1]
  Cmax,ss: 24.6 (NA) ng/ml
  Tmax,ss: 2.88 (2.88-2.88) h
[2]
  Cmax,ss: 48.5 (64.3) ng/ml
  Tmax,ss: 2.08 (2.02-4.00) h
Multiple doses 21 days, 50 mg qd
  t1/2: 8.94 (NA) h
[3]
  Cmax,ss: 240 (37.9) ng/ml
  Tmax,ss: 2.98 (2.03-3.00) h
Multiple doses 21 days, 100 mg b.i.d.
  t1/2: 4.78 (NA) h
[4]
  Cmax,ss: 84.6 (65.6) ng/ml
  Tmax,ss: 3.00 (2.00-3.95) h
[5]
  Cmax,ss: 209 (71.1) ng/ml
  Tmax,ss: 2.02 (1.98-3.00) h
Multiple doses 21 days, 200 mg qd
  t1/2: 9.09 (1.51) h
[6]
  Cmax,ss: 924 (NA) ng/ml
  Tmax,ss: 2.02 (2.02-2.02) h
Multiple doses 21 days, 300 mg qd
  t1/2: 9.84 (NA) h
Single dose, 25 mg qd, n = 1
  AUC0-24 h: 285 (NA) h × ng/ml
  Cmax: 31.6 (NA) ng/ml
  t1/2: 12.2 (NA) h
  Tmax: 1.97 (1.97-1.97) h
Single dose, 50 mg qd, n = 3
  AUC0-24 h: 324 (47.7) h × ng/ml
  Cmax: 31.3 (40.1) ng/ml
  t1/2: 13.4 (35.2) h
  Tmax: 2.93 (2.02-4.05) h
Single dose, 100 mg qd, n = 3
  AUC0-24 h: 580 (37.3) h × ng/ml
  Cmax: 46.1 (34.7) ng/ml
  t1/2: 11.3 (23.3) h
  Tmax: 3.00 (2.03-4.00) h
Single dose, 200 mg qd, n = 7
  AUC0-24 h: 2630 (91.2) h × ng/ml
  Cmax: 273 (97.8) ng/ml
  t1/2: 9.91 (15.5) h
  Tmax: 4.02 (2.02-5.13) h
Single dose, 300 mg qd, n = 3
  AUC0-24 h: 3860 (41.3) h × ng/ml
  Cmax: 354 (29.5) ng/ml
  t1/2: 14.1 (58.6) h
  Tmax: 4.00 (3.98-5.00) h
Single dose, 25-300 mg
  mean apparent terminal elimination half-life (t1/2), range across doses: 9.91 to 14.1 h
Single dose, lowest to highest doses 25-300 mg
  Median Tmax, range across doses: 1.97 to 4.02 h
Steady state
  mean Vz/F, range across doses: 556 to 3830 L
  mean apparent oral clearance (CLss/F), range across doses: 49.3 to 166 L/h
  mean t1/2, range across doses: 4.78 to 9.84 h
[7]
  Cmax,ss, range across doses: 24.6 to 924 ng/mL
  Tmax,ss, range across doses: 2.02 to 3.00 h
